Measurements pooled from the literature.
Protocols differ between the studies behind these lines.
Tyrosine-protein phosphatase YopH: Tyrosine-protein phosphatase YopH (Yersinia enterocolitica, UniProt P15273)
BCHE: Cholinesterase (BCHE, Equus caballus, UniProt P81908)

| Structure (SMILES) | target | assay | conditions | quantity | result |
| --- | --- | --- | --- | --- | --- |
| O=S(=O)([O-])[O-].[O]=[V+2] | Tyrosine-protein phosphatase YopH | enzyme activity, inhibitor | 25 µM | inhibition | 99.7% |
| CCN(CC)CCCC[C@H](NC(=O)[C@H](CC(C)C)NC(=O)[C@H](C)NC(=O)[C@H](Cc1ccccc1)NC(=O)c1ccc(C(C)(C)C)cc1)C(=O)N[C@@H](CO)C(=O)OC | Transcription initiation factor TFIID subunit 1, BD2 (TAF1, Homo sapiens, UniProt P21675) | thermal stability, DSF | 25 µM | ΔTm | 0.62 °C |
| COc1ncccc1-c1cnn2ccc(N3CCN(C(=O)OC(C)C)CC3)nc12 | Serine/threonine-protein kinase MRCK alpha (CDC42BPA, Homo sapiens, UniProt Q5VT25) | binding, competition with immobilised ligand | 1 µM | remaining binding | 72% |
| [O]=[V]([S]c1cccc[n+]1[O-])[S]c1cccc[n+]1[O-] | Tyrosine-protein phosphatase YopH | enzyme activity, inhibitor | 25 µM | inhibition | 99.5% |
| COc1cc2c(cc1OC)C(=O)N(CC1CCNCC1)C2 | BCHE | enzyme activity, inhibitor, Ellman | 1 µM | inhibition | 6.8% |
| Nc1ncc(-c2nc(N3CCOCC3)nc(N3CCOCC3)n2)c(C(F)F)n1 | Ribosomal protein S6 kinase alpha-3, C-terminal kinase domain (RPS6KA3, Homo sapiens, UniProt P51812) | binding, competition with immobilised ligand | 10 µM | remaining binding | 84% |
| COc1cc2c(cc1OC)C(=O)N(CC1CCN(CC3CCNC3)CC1)C2 (centres unmarked) | BCHE | enzyme activity, inhibitor, Ellman | 1 µM | inhibition | -13.6% |
| C#Cc1n[nH]c2c(-c3cn(C(C)c4ccccn4)c(=O)[nH]c3=O)cc(F)cc12 (centres unmarked) | Mitogen-activated protein kinase kinase kinase 9 (MAP3K9, Homo sapiens, UniProt P80192) | enzyme activity, inhibitor | 1 µM | inhibition | 5% |
